Assay results pooled from the literature.
Protocols differ between the studies behind these lines.
CDK4: Cyclin-dependent kinase 4 (CDK4, Homo sapiens, UniProt P11802)
REN: Renin (REN, Homo sapiens, UniProt P00797)

| SMILES | target | assay | conditions | inhibition |
| --- | --- | --- | --- | --- |
| CCOC(=O)[C@H]1Cc2c(cc([N+](=O)[O-])cc2[N+](=O)[O-])[C@@H](O)[C@@]12C(=O)Nc1ccc(F)cc12 | CDK4 | cell-free assay, inhibitor, TR-FRET | 1 µM | 53.9% |
| C#Cc1n[nH]c2c(-c3cn(C(C)c4ccccn4)c(=O)[nH]c3=O)cc(F)cc12 (stereo not drawn) | Tyrosine-protein kinase Fer (FER, Homo sapiens, UniProt P16591) | enzyme activity, inhibitor | 1 µM | 6.8% |
| CC(C)C[C@H](NC(=O)[C@H](Cc1ccccc1)NC(=O)c1cnccn1)B(O)O | GZMA (Homo sapiens, UniProt P12544) | enzyme activity, inhibitor | 33 µM | 72.4% |
| COc1cc(Nc2ncc(F)c(Nc3ccc4c(n3)NC(=O)C(C)(C)O4)n2)cc(OC)c1OC | Cyclin-G-associated kinase (GAK, Homo sapiens, UniProt O14976) | binding | 10 µM | 95% |
| COCCCOc1cc(C[C@@H](C[C@H](N)[C@@H](O)C[C@H](C(=O)NCC(C)(C)C(N)=O)C(C)C)C(C)C)ccc1OC | REN | enzyme activity, inhibitor | 1 nM | 11% |
| CCOC(=O)[C@H]1Cc2c(cc([N+](=O)[O-])cc2[N+](=O)[O-])[C@@H](O)[C@@]12C(=O)Nc1cc(Cl)ccc12 | CDK4 | cell-free assay, inhibitor, TR-FRET | 1 µM | 61.2% |
| Cn1cc(-c2cc(F)cc(N3CCn4c(cc5c4CCCC5)C3=O)c2CO)cc(Nc2ccc(N3CCN(C4COC4)CC3)cn2)c1=O | Serine/threonine-protein kinase MRCK beta (CDC42BPB, Homo sapiens, UniProt Q9Y5S2) | enzyme activity, inhibitor | 0.1 µM | 2% |
| C#Cc1n[nH]c2c(-c3cn([C@@H](C)c4ccccc4)c(=O)[nH]c3=O)cc(F)cc12 | Fibroblast growth factor receptor 3 (FGFR3, Homo sapiens, UniProt P22607) | enzyme activity, inhibitor | 0.1 µM | -2.7% |
| CCOC(=O)[C@H]1Cc2c(cc([N+](=O)[O-])cc2[N+](=O)[O-])[C@H](O)[C@]12C(=O)Nc1c(F)cccc12 | CDK4 | cell-free assay, inhibitor, TR-FRET | 1 µM | 32.6% |
| N=C(N)c1ccc2cc(OC(=O)c3ccc(N=C(N)N)cc3)ccc2c1 | REN | enzyme activity, inhibitor | 10 µM | 45% |
| C[C@H](C(=O)N[C@H]1COc2ccccc2[C@@H]1S(C)(=O)=O)c1ccc(F)cc1 | REN | enzyme activity, inhibitor | 10 µM | -2% |
| CCOC(=O)[C@H]1Cc2c(cc([N+](=O)[O-])cc2[N+](=O)[O-])[C@@H](O)[C@@]12C(=O)Nc1ccc(Cl)cc12 | CDK4 | cell-free assay, inhibitor, TR-FRET | 1 µM | 70.2% |
